TRPC4 inh – inhibitors of mouse TRPC4 channel, primary screen, Fluo4 calcium, HEK293 TRPC4beta/mu-opioid cells; B-score at 10 µM; AID 2247, 2010; 300,000 compounds, 0.39% hits; Short transient receptor potential channel 4 (Mus musculus), Q9QUQ5; DAMGO-evoked Fluo4 calcium flux; hits give low values;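 active means B-score over 3 SD under the library average, no early fluorescence shift, positive overall ratio signal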
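Signal: kinetic Fluo4 fluorescence imaging of calcium influx. Material: stable TRPC4beta/mu-opioid receptor HEK293 cells. Probe or stimulus: DAMGO in two steps, submaximal then maximal.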
TRPC6 inh – mouse TRPC6 channel inhibitors, primary screen, cell-based, HEK293, membrane potential dye. Short transient receptor potential channel 6 (Mus musculus), Q61143. ACh-evoked depolarization; hits give low values. B-score at 10 µM. 310,000 compounds, 1.1% hits;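 active means B-score under library mean minus 3 SD, initial fluorescence not abnormally high, positive integrated signal ratio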;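 further: B-score derived from integrated fluorescence ratio over the kinetic read; more negative B-score means stronger inhibition of depolarization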
Target sequence (Q61143 whole entry, looked up): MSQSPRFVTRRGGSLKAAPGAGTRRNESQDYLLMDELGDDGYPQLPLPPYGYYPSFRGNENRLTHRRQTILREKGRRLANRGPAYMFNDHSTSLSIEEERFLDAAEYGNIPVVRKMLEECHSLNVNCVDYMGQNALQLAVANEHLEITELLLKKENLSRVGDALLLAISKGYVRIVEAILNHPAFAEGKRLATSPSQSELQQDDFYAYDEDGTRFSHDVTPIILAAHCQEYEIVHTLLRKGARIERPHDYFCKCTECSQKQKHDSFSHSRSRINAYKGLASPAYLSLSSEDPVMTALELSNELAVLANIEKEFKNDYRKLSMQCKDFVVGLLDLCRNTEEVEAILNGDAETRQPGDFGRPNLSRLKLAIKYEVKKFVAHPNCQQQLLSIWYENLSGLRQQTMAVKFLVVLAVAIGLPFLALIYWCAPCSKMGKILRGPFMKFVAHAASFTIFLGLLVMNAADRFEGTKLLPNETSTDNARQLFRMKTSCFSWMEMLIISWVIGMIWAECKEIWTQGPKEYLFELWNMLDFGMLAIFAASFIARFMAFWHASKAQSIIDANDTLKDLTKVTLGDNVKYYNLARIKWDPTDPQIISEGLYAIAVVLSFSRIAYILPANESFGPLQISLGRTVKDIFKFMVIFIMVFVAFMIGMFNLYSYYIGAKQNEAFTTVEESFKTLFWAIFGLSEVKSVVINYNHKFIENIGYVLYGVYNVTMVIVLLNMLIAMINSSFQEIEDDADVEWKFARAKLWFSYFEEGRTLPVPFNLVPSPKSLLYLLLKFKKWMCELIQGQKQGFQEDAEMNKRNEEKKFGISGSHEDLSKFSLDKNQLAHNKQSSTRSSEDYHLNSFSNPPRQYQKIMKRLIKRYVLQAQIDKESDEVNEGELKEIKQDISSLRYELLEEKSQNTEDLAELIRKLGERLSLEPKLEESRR
TRPC4 act – activators of mouse TRPC4 channel, primary screen, Fluo4 calcium, HEK293 TRPC4beta/mu-opioid cells; Short transient receptor potential channel 4 (Mus musculus), Q9QUQ5; Fluo4 calcium fluorescence; hits give high values; B-score at 10 µM; 310,000 compounds, 0.49% hits;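 active means B-score above 5 SD of library B-scores, and initial fluorescence ratio not above library mean plus 5 SD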;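 further: positive B-score marks a calcium rise read as TRPC4 activation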
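Test system: HEK293 cells stably co-expressing mouse TRPC4beta and mu-opioid receptor | Schedule: Fluo4 dye loading 45 min at room temperature, 110 s recording | Measured by: Kinetic Fluo4 calcium fluorescence, 5 s baseline at 1 Hz | Evaluation: B score of integrated ratio | Controls: Buffer (low) and maximal DAMGO (high)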
TRPC4 PAM – positive allosteric modulators of TRPC4, primary screen, cell-based, mouse TRPC4beta, HEK293 mu-opioid, Fluo-4 calcium; AID 2227, 2009; B-score at 10 µM; DAMGO EC20, Fluo-4 Ca2+ flux; hits give high values; Short transient receptor potential channel 4 (Mus musculus), Q9QUQ5; 310,000 compounds, 0.42% hits;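 active means B-score of calcium response area above 5 SD of library B-scores, with initial fluorescence ratio within 5 SD of library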;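 further: B-score of integrated fluorescence ratio over time as area under calcium response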
TRPC6 act – mouse TRPC6 channel activators, primary screen, cell-based, HEK293, membrane potential dye | Short transient receptor potential channel 6 (Mus musculus), Q61143 | HEK293-TRPC6 membrane potential dye fluorescence; hits give high values | B-score at 10 µM | 310,000 compounds, 0.13% hits | AID 2550, 2010;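 active means B-score of the integrated fluorescence ratio above library mean plus 3 SD, and starting fluorescence ratio within library mean plus 5 SD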;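 further: higher score means more depolarization so channel activation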
TRPC4 spec 2 – second check of whether TRPC6 inhibitors also affect mouse TRPC4 | AID 2776 | 920 compounds, 42% hits | inhibition, % at 10 µM | HEK293 TRPC4/MOR, membrane potential dye fluorescence; channel activated by saturating DAMGO dose | shares compounds with TRPC6 inh;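 active means compounds whose fluorescence signal differed from control wells by over 3 SD, either direction, in both duplicate plates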
TRPC4 spec – mouse TRPC4 modulation by TRPC6 hits, confirmation, selectivity assay for TRPC6 inhibitor project, cell-based, HEK293 TRPC4/mu-opioid, membrane potential dye; shares compounds with TRPC6 inh; membrane potential fluorescence; activity change, negative = inhibition, % at 10 µM; 920 compounds, 61% hits; AID 2777, 2010;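 active means rise or fall in signal beyond 3 SD of buffer-only wells in both replicate plates, either sign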;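 further: integrated kinetic ratio of fluorescence range over baseline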
HEK293 MPD ctr 2-1 – nonspecific membrane potential effects, parental HEK293, confirmation, counter-screen for TRPC6 inhibitor project, cell-based, second counter screen. 920 compounds, 31% hits. signal change vs control, % at 10 µM. AID 2779, 2010. parental HEK293 membrane potential dye fluorescence; maximal acetylcholine challenge after compound addition. shares compounds with TRPC6 inh;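 active means membrane potential signal moving either way by over 3 SD of the maximum-effect control, in both duplicate plates, meaning non-specific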
HEK293 MPD ctr-1 – membrane potential modulation in parental HEK293, confirmation, counter-screen for TRPC6 inhibitor project, cell-based; parental HEK293 membrane potential dye fluorescence; AID 2780, 2010; shares compounds with TRPC6 inh; 920 compounds, 60% hits; membrane potential signal change, % at 10 µM;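 active means membrane potential signal shifting up or down by more than 3 SD of buffer-only wells, on both duplicate plates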
HEK293 MPD ctr-2 – parental HEK293 membrane potential modulation, confirmation, counter-screen for TRPC6 modulator project, cell-based; shares compounds with TRPC6 inh; membrane potential signal change, % at 10 µM; 2,400 compounds, 51% hits; membrane potential dye fluorescence;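 active means membrane potential signal moves up or down beyond 5 SD from buffer-only wells, on both duplicate plates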
HEK293 MPD ctr 2-2 – second check of TRPC6 modulator effects in parental HEK293 cells | shares compounds with TRPC6 inh | membrane potential dye fluorescence; after compound, maximal acetylcholine stimulation | inhibition, % at 10 µM | 2,400 compounds, 14% hits | AID 488926;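 active means membrane potential signal drops by more than 5 SD from the mean control signal, in both duplicate plates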;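 further: plate controls were acetylcholine ECmax control wells for no effect and buffer only wells for full effect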
TRPC4/MOR mod – TRPC4 modulation by TRPC6 hit compounds, confirmation, selectivity assay for TRPC6 modulator project, cell-based, HEK293 TRPC4/mu-opioid, membrane potential dye, mouse. shares compounds with TRPC6 inh. membrane potential fluorescence. percent change from control (negative = decrease, positive = increase), % at 10 µM. 2,400 compounds, 69% hits;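 active means membrane potential signal moved up or down beyond 5 SD of buffer control wells, in both duplicate plates, actives on both sides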;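 further: plate controls were assay buffer wells for no effect and DAMGO maximal-effect wells for full effect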
TRPC4/MOR inh 2 – second selectivity test of TRPC6 modulators against mouse TRPC4; shares compounds with TRPC6 inh; HEK293 TRPC4/mu-opioid, membrane potential dye fluorescence; stimulated with maximal-effect DAMGO; inhibition, % at 10 µM; 2,400 compounds, 55% hits;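 active means drop in membrane potential signal beyond 5 SD of the control wells in both duplicate plates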;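 further: TRPC4 counter screen for TRPC6 hits run under conditions tuned for TRPC6 not TRPC4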
TRPC6 block conf – mouse TRPC6 channel inhibitors, confirmation, HEK293 cells, membrane potential dye, duplicate; AID 488960, 2010; ACh-evoked depolarization; inhibition, % at 10 µM; 3,300 compounds, 43% hits; shares compounds with TRPC6 inh;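 active means fluorescence ratio falls more than 5 SD below the full-stimulation control mean, in both duplicate runs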;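 further: integrated fluorescence ratio of peak minus minimum over baseline after agonist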
TRPC6 act confirm – mouse TRPC6 channel activators, confirmation, HEK293 cells, membrane potential dye, duplicate; shares compounds with TRPC6 inh; HEK293-TRPC6 membrane potential dye fluorescence, FDSS; activation, % at 10 µM; 2,800 compounds, 11% hits;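 active means ratio signal rise beyond 5 SD above unstimulated control wells' mean, seen in both duplicate runs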;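 further: plate controls were buffer EC0 wells for no effect and acetylcholine ECmax response for full effect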
Starred values were filed as active, the others as inactive; i = inactive; · = no result given. Rows were chosen to be rich in hits. Some 2.3% of all compounds tested hit in one or more screens of this group.

SMILES	TRPC4 inh	TRPC6 inh	TRPC4 act	TRPC4 PAM	TRPC6 act	HEK293 MPD ctr-2	HEK293 MPD ctr 2-2	TRPC4/MOR mod	TRPC4/MOR inh 2	TRPC6 block conf	TRPC6 act confirm	others
CCc1ccccc1NC(=O)C1CCN(c2cnccn2)CC1	i	i	i	i	i	·	·	·	·	·	·
CC(C)OCCCN1CN(S(=O)(=O)c2cccc(Cl)c2)c2nc3ccccc3nc21	i	-5.1*	i	i	i	i	i	9.5%*	i	i	i
Cc1ccc(OCC(=O)N(C)CC(=O)N(CC(C)C)c2c(N)n(CC(C)C)c(=O)[nH]c2=O)c(C)c1	i	i	i	i	i	·	·	·	·	·	·
O=C(CCC1CCCCC1)NCCN1C2=NC[C@H](Cc3ccccc3)N2C[C@H]1Cc1ccc(O)cc1	i	i	i	i	i	·	·	·	·	·	·
CNC(=S)N1N=C(c2ccc(C)cc2)CC1c1ccc(OC)c(OC)c1 (configuration not stated)	i	i	i	i	i	·	·	·	·	·	·
O=C(NC1CCSc2ccccc21)c1ccccc1Br (configuration not stated)	i	i	i	i	i	·	·	·	·	·	·
Cc1cc(-c2ccc(/C=N/n3cnnc3)o2)c(C)c([N+](=O)[O-])c1	i	-6*	i	i	i	-221%*	71%*	-44%*	58%*	48%*	i
C=CCc1ccccc1OCC(O)CN1CCOCC1 (configuration not stated)	i	i	i	i	i	·	·	·	·	·	·
O=C(CSc1ccc(-c2ccccn2)nn1)Nc1ccc(F)c(F)c1	i	i	i	i	i	·	·	·	·	·	·
NCCCC(=O)N1c2ccccc2Sc2ccccc21	i	-6.9*	i	i	i	·	·	·	·	i	i	TRPC4 spec 2=i;TRPC4 spec=i;HEK293 MPD ctr 2-1=i;HEK293 MPD ctr-1=i
O=C(CN1CCCC1)N/N=C/c1c(O)ccc2ccccc12	i	i	i	i	i	·	·	·	·	·	·
CC(C)(C)NCc1ccccc1OCc1cccs1	-7*	-9.8*	i	i	i	·	·	·	·	89%*	·	TRPC4 spec 2=31%*;TRPC4 spec=38%*;HEK293 MPD ctr 2-1=-20%*;HEK293 MPD ctr-1=21%*
C#CCNC(=O)C1=C[C@@H](c2cn(C(C)=O)c3ccccc23)C[C@@H](OCc2ccc(CO)cc2)O1	i	i	i	i	i	·	·	·	·	·	·
Cn1c(SCc2cccc(F)c2)nnc1-c1ccncc1	i	i	i	i	i	·	·	·	·	·	·
Clc1ccc(CNC2CCN(Cc3ccccc3)CC2)cc1	i	-6*	i	i	i	i	i	i	55%*	i	·
Cc1cc(Br)ccc1OCCCCNC(C)(C)C	i	i	i	i	i	·	·	·	·	·	·
O=C1C(NS(=O)(=O)c2cccs2)=C(N2CCN(Cc3ccccc3)CC2)C(=O)c2ccccc21	i	-7.3*	i	i	i	-136%*	i	-36%*	72%*	58%*	i
Cn1cc(CN2CCC(n3nccc3NC(=O)c3ccccc3Cl)CC2)c2ccccc21	i	-5.6*	i	i	i	i	i	i	70%*	i	i
CCOC(=O)c1[nH]ncc1CN1CCc2ccc(NC(=O)C3CCCO3)cc2C1 (configuration not stated)	i	i	i	i	i	·	·	·	·	·	·
C/C(=N\NC(=S)NCCc1ccccc1)c1ccc(C)cc1	i	-5.3*	i	i	i	187%*	i	-15%*	i	i	i
CCOc1ccc(N(C(=O)Cn2nnc3ccccc32)C(C(=O)NC(C)(C)CC)c2cccn2C)cc1 (configuration not stated)	i	i	i	i	i	·	·	·	·	·	·
CC(=O)N1c2ccc(S(=O)(=O)N3CCCC3C(=O)Nc3ccc(C)cc3)cc2CC1C (configuration not stated)	i	i	i	i	i	·	·	·	·	·	·
Cc1nc2c(C)cccc2c2c1CCN2c1ccccc1F	i	-5.8*	i	i	i	-143%*	i	-20%*	58%*	50%*	i
Cc1c(Br)c(C(=O)NNC(=O)c2ccc(C(C)(C)C)cc2)nn1C	i	i	i	i	i	·	·	·	·	·	·
